Some results are limits rather than exact numbers.

Data set [1] concerns the target T1, Voltage-dependent T-type calcium channel subunit alpha-1G (Homo sapiens, UniProt O43497). Nature of the data set: Antagonist activity at T type calcium channel alpha1G expressed in HEK293 cells assessed as inhibition of peak currents at 10 uM by whole-cell patch-clamp method. In kind it is functional, cell-based.
Data set [2] concerns the target Voltage-gated inwardly rectifying potassium channel KCNH2 (Homo sapiens, UniProt Q12809). The data set can be described thus: Inhibition of human ERG channel.
Data set [3] in a line: Inhibition of L type calcium channel at 1 uM.
A short description of data set [4]: Ratio of IC50 for human ERG channel to IC50 for T type calcium channel alpha1G.
Data set [5] can be described thus: Selectivity for T type calcium channel alpha1G over L type calcium channel.
The nature of data set [6]: Tmax in mouse brain at 50 mg/kg, po. In kind it is ADME, organism-based. More on the design: dose 50 mg/kg, route oral. Summed up: (§1)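 Single oral gavage dose of 50 mg/kg to mice. Vehicle was DMA/Cremophor EL/PBS (10/10/80 v/v %). Plasma and brain were sampled. AUC0–t was calculated by the linear trapezoidal rule, and brain/plasma ratio was taken as AUCbrain/AUCplasma.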

A short description of data set [7]: Tmax in mouse plasma at 50 mg/kg, po. Type of data set: ADME, organism-based. More on the design: dose 50 mg/kg, route oral. The gist of the method:
as §1

Data set [8] is described as follows: Cmax in mouse brain at 50 mg/kg, po. In kind it is ADME, organism-based. More on the design: dose 50 mg/kg, route oral. The gist of the method:
as §1

Data set [9] can be described thus: Cmax in mouse plasma at 50 mg/kg, po. More on the design: dose 50 mg/kg, route oral. Type of data set: ADME, organism-based. The gist of the method: as §1
Data set [10] is described as follows: Ratio of Cmax for mouse brain to Cmax for mouse plasma at 50 mg/kg, po. More on the design: dose 50 mg/kg, route oral. Type of data set: ADME, organism-based.
Data set [11] can be described thus: AUC (0 to t) in mouse brain at 50 mg/kg, po. On the set-up: dose 50 mg/kg, route oral. In kind it is ADME, organism-based. The gist of the method: as §1
Data set [12] can be described thus: AUC (0 to t) in mouse plasma at 50 mg/kg, po. Type of data set: ADME, organism-based. More on the design: dose 50 mg/kg, route oral. The gist of the method:
as §1

The nature of data set [13]: Ratio of AUC (0 to t) for mouse brain to AUC (0 to t) for mouse plasma at 50 mg/kg, po. Type of data set: ADME, organism-based. More on the design: dose 50 mg/kg, route oral. Summed up: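 Mice got a single oral 50 mg/kg dose in DMA/Cremophor EL/PBS (10/10/80 v/v %). Plasma and brain levels were measured to give Tmax, Cmax and AUC0–t, with AUC by the linear trapezoidal rule. Brain/plasma ratio taken from the brain and plasma parameters (B/P = AUC_brain/AUC_plasma).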

Data set [14] is described as follows: Metabolic stability in mouse liver. Type of data set: ADME, tissue-based. Conditions: liver (preparation not stated).
Data set [15] deals with T1, Voltage-dependent T-type calcium channel subunit alpha-1G. The data set can be described thus: Antagonist activity at T type calcium channel alpha1G expressed in HEK293 cells assessed as inhibition of peak currents by whole-cell patch-clamp method.
For data set [16] the target is unchanged. Nature of the data set: Antagonist activity at T type calcium channel alpha1G expressed in HEK293 cells assessed as inhibition of peak currents at 1 uM by whole-cell patch-clamp method. In kind it is functional, cell-based. A general note: The patch-clamp technique gives a direct electrical read-out from membranes.
The target is the same in data set [17]. The data set can be described thus: Antagonist activity at T type calcium channel alpha1G expressed in HEK293 cells assessed as inhibition of peak currents by whole-cell patch-clamp method. Type of data set: functional, cell-based. Summed up:
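Whole-cell patch clamp on HEK293 cells expressing alpha1G. External solution contained 140 mM NaCl, CaCl2, 10 mM Hepes and 10 mM glucose at pH 7.4. Pipettes were 3–4 MΩ, with Mg-ATP in the internal solution. Currents were evoked every 15 s by a 50 ms step from −100 to −30 mV. IC50 came from dose–response fits of peak current inhibition.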

T1 sequence (O43497 whole entry): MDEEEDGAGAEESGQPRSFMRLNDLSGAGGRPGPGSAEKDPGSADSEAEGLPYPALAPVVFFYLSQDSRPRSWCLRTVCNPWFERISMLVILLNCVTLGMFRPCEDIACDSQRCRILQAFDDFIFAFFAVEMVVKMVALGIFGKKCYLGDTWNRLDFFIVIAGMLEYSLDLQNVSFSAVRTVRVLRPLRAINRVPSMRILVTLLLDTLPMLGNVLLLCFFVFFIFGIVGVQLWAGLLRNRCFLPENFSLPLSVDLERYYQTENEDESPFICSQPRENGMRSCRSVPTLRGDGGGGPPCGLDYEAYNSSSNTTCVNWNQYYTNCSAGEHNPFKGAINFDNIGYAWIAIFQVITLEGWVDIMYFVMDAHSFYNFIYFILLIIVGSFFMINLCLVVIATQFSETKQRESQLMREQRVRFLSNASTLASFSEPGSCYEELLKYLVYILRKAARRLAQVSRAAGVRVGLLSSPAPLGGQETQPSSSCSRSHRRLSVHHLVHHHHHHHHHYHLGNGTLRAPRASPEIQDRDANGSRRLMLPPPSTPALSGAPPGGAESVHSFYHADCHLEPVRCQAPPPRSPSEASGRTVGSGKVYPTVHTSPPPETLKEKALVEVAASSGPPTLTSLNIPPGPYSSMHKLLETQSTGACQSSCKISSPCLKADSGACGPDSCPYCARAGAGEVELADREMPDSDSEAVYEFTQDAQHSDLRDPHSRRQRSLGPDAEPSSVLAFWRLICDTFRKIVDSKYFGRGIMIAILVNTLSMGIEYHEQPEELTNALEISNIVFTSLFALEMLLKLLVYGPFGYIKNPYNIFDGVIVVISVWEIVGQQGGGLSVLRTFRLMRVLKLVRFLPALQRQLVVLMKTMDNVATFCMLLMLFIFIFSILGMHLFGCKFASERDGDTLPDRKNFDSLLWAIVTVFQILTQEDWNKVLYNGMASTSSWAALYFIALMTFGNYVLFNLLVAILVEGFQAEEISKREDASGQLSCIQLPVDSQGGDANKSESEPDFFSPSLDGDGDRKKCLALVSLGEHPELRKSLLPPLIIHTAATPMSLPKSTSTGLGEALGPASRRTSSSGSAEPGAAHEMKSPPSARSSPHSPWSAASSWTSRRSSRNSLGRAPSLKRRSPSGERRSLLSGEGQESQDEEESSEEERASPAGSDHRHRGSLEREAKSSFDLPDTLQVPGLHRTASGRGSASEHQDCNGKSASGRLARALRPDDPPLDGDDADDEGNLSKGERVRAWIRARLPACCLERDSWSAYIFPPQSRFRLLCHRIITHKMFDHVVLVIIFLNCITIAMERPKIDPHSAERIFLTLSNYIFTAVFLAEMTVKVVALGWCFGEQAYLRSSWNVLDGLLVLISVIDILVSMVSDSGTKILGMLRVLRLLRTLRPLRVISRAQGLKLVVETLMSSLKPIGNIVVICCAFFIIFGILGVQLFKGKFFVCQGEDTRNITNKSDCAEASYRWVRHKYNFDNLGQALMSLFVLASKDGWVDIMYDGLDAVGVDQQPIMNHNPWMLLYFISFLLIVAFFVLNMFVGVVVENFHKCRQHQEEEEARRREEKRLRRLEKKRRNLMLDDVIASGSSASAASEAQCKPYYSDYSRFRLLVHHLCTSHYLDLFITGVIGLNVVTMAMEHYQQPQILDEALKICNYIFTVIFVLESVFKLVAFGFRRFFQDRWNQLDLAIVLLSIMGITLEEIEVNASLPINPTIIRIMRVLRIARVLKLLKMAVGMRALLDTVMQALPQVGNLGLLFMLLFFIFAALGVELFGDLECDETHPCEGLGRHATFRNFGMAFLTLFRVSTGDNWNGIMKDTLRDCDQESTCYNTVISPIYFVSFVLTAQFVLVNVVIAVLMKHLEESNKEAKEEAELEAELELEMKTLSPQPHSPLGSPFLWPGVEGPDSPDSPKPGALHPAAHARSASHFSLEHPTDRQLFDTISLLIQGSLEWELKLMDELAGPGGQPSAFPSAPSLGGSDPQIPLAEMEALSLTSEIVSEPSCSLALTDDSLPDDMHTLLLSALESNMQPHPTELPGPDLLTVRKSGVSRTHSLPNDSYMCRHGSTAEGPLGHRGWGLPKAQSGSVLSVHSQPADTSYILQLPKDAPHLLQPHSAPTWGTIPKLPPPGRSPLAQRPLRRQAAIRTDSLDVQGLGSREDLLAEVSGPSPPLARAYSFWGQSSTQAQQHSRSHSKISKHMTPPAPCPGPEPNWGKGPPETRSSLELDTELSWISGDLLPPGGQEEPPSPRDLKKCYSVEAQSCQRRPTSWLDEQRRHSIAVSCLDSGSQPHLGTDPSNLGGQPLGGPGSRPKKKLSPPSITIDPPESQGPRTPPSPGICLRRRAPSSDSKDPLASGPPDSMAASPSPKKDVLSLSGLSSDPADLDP
Chain of Voltage-gated inwardly rectifying potassium channel KCNH2 (Q12809 whole entry): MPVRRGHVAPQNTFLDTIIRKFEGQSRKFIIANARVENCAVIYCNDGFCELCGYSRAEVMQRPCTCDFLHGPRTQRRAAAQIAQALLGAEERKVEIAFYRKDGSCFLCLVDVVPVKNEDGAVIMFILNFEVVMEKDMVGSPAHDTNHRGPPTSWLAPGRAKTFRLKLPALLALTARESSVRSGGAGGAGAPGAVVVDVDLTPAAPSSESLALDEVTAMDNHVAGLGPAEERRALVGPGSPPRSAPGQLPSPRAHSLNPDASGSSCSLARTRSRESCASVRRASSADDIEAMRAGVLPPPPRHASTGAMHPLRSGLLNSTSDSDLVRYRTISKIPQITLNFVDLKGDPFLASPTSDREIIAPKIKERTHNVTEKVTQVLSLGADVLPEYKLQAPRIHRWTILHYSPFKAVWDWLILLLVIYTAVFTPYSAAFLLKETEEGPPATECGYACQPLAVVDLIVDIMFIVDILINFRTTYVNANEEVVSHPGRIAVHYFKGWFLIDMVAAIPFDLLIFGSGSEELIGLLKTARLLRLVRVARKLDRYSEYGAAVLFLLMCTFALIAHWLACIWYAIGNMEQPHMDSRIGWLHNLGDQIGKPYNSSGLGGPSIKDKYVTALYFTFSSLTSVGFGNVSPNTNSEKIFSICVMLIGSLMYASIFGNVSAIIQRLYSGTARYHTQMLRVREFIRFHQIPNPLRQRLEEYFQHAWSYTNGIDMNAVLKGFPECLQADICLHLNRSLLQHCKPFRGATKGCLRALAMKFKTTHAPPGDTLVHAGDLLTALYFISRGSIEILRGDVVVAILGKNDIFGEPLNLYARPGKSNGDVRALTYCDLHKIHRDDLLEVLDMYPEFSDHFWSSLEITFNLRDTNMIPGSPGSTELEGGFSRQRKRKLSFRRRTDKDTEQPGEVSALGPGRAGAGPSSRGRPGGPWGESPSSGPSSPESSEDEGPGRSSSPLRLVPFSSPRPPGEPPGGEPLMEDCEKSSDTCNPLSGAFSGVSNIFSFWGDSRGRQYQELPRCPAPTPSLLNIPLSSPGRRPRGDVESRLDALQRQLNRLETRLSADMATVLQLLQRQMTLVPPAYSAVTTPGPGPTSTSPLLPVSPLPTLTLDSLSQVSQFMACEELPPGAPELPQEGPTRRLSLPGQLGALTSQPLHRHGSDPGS

One may read the inhibition as how much of the control response was suppressed. For the molecule `CCOC(=O)C(CCCN(C)CCCc1nc2cc(C)c(C)cc2[nH]1)(c1ccccc1)C(C)C` (stereo not drawn), the inhibition in data set [1] was 91.4%. Consider `COC(=O)C(CCCN1CCN(Cc2cccc(C)c2)CC1)(c1ccc(Br)cc1)C(C)C` (stereo not drawn), for which, in data set [1], the inhibition worked out at 94.9%. With `COC(=O)C(CCCN1CCN(Cc2ccc(F)cc2)CC1)(c1ccc(Br)cc1)C(C)C` (stereo not drawn), the inhibition in data set [1] worked out at 96.5%. With `COC(=O)C(CCCN1CCN(Cc2ccccc2F)CC1)(c1ccc(Br)cc1)C(C)C` (stereo not drawn), the inhibition in [1] is 90.4%. Turning to `COC(=O)C(CCCN1CCN(Cc2ccc(OC)c(OC)c2OC)CC1)(c1ccc(Br)cc1)C(C)C` (stereo not drawn), the inhibition in [1] amounted to 95.1%. `COC(=O)C(CCCN1CCN(Cc2cccc(F)c2)CC1)(c1ccc(Br)cc1)C(C)C` (stereo not drawn): the inhibition in data set [1] came to 89.3%. Regarding `CCOC(=O)C(CCCN1CCN(Cc2ccc(F)cc2)CC1)(c1ccccc1)C(C)C` (stereo not drawn), the inhibition in data set [1] is 94%. On to `CCOC(=O)C(CCCN1CCN(Cc2ccc(OC)cc2)CC1)(c1ccccc1)C(C)C` (stereo not drawn), for which the inhibition in data set [1] was 96.3%. A word on the IC50: it is the concentration that gives 50% inhibition. What is called Tmax is the time at which the peak concentration occurs. The term Cmax denotes the maximum level reached in the sampled fluid or tissue. One may read the Kp as the ratio of the level in a tissue or fluid to that in plasma or blood. Usually AUC(0-t) stands for exposure summed from dosing to a finite time, without extrapolation to infinity. Read a low AUC(0-t) as low exposure. The term half-life denotes how long it takes for the measured level to halve. Low readings indicate rapid decline, high ones slow decline. Turning to `COC(=O)C(CCCN(C)CCCc1nc2ccccc2[nH]1)(c1ccc(Br)cc1)C(C)C` (stereo not drawn), the figures for the IC50 in [2] and in [15] were 178 nM and 8.17 nM, respectively. Further, the inhibition was determined as 0% in [3] and 96.9% in data set [1]. Also, the Ratio IC50 in data set [4] stood at 21.8. In [5], the Selectivity Index was more than 1000. For the same molecule, the Tmax in [6] and in data set [7] was 1 h throughout. The highest concentration (Cmax) worked out at 274 ng/mL in data set [8] and 1620 ng/mL in data set [9]. The figures for the Kp in data set [10] and in [13] were 0.17 and 0.25, respectively. The AUC(0-t) was 973 ng·h/mL in [11] and 3900 ng·h/mL in [12]. The half-life in [14] is 1 h. Take `COC(=O)C(CCCN(C)CCCc1nc2cc(OC)ccc2[nH]1)(c1ccc(OC)cc1)C(C)C` (stereo not drawn): in data set [1], the inhibition came out at 91.7%. With `COC(=O)C(CCCN(C)CCCc1nc2cc(C)c(C)cc2[nH]1)(c1ccc(Br)cc1)C(C)C` (stereo not drawn), the inhibition in [16] came out at 94.2%. As for `COC(=O)C(CCCN1CCN(Cc2cccc(C(F)(F)F)c2)CC1)(c1ccc(Br)cc1)C(C)C` (stereo not drawn), the IC50 in [17] amounted to 280 nM. Further, the inhibition in [1] came out at 93%. Turning to `COC(=O)C(CCCN(C)CCCc1nc2ccccc2[nH]1)(c1ccc(OC)cc1)C(C)C` (stereo not drawn), in [1], the inhibition is 93.5%. For `CCOC(=O)C(CCCN(C)CCCc1nc2ccccc2[nH]1)(c1ccccc1)C(C)C` (stereo not drawn), the inhibition in data set [1] was determined as 98.3%. In the case of `COC(=O)C(CCCN(C)CCCc1nc2cc(OC)ccc2[nH]1)(c1ccc(Br)cc1)C(C)C` (stereo not drawn), in data set [1], the inhibition is 94.5%. For the molecule `COC(=O)C(CCCN1CCN(c2ccccc2OC)CC1)(c1ccc(Br)cc1)C(C)C` (stereo not drawn), in data set [17], the IC50 was found to be 95 nM. In [1], the inhibition came to 94.1%. In the case of `COC(=O)C(CCCN1CCN(Cc2ccc(OC)cc2)CC1)(c1ccc(Br)cc1)C(C)C` (stereo not drawn), the inhibition in data set [1] is 96%.

Source of the values: ChEMBL document CHEMBL1155867, “Synthesis and evaluation of alpha,alpha'-disubstituted phenylacetate derivatives for T-type calcium channel blockers” (Bioorg Med Chem Lett, 2008).
